The subject of assay [1] is A549. Put plainly: Antitumor activity against human A549 cells xenografted in Balb/c mouse assessed as tumor growth inhibition at 30 mg/kg, ip treated once in 2 days for 10 days relative to control. The conditions noted are these: read-out: TGI. It counts as functional. The procedure, abridged:
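Male BALB/c nude mice, 5 weeks old, 18−20 g. Right flank injected sc with 0.1 mL of 1 × 10⁷ cells/mL log-phase A549 in FBS-free DMEM. At ~100 mm³, randomised into groups of 5 and dosed ip every 2 days; vehicle controls got equal volume. Tumour volume (0.5 × length × width²) and body weight recorded every 2 days.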
(In general: A xenograft is tissue or cells of one species grown in another, often human tumour cells in immunodeficient mice.)

Assay [2] has as its system A549. Kind of assay: Induction of apoptosis in human A549 cells assessed as upregulation of Bad level at 2 to 4 nM after 24 to 48 hrs by Western blot method. It counts as functional, cell-based. The procedure, abridged: (§1)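 A549 seeded in 60 mm dishes at 5 × 10⁵ cells and treated for 24 or 48 h. Lysed in RIPA buffer on ice for 30 min and spun at 12 500g. Protein measured by BCA; 40 μg run on 8−12% SDS−PAGE and moved to nitrocellulose. Blocked in 5% milk, primary antibodies at 4 °C overnight, HRP secondary 2 h, ECL detection.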

Assay [3] has as its system A549. Kind of assay: Induction of apoptosis in human A549 cells assessed as downregulation of Bcl2 level at 2 to 4 nM after 24 to 48 hrs by Western blot method. It counts as functional, cell-based. The method in brief: as §1
Assay [4] has as its system A549. Kind of assay: Induction of mitochondrial membrane disruption in human A549 cells at 2 to 8 nM after 48 hrs by JC1/Hoechst 33342 staining based flow cytometry. Format: functional, cell-based. A general note: A flow cytometer gives signals particle by particle.
In assay [5] the test system is A549. Kind of assay: Induction of ROS generation in human A549 cells at 2 to 8 nM after 12 hrs by DCFH-DA staining based fluorescence microscopic method. It counts as functional, cell-based. The procedure, abridged: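 A549 plated at 3 × 10⁵ cells/well and grown 24 h, then exposed to compound (2, 4, 8 nM) for 12 h. Loaded with DCFH-DA in fresh medium at 37 °C for 30 min and washed three times with PBS. DCF fluorescence read at excitation 488 and emission 525 nm. Images taken after Hoechst 33342 nuclear staining.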

Assay [6] has as its system HeLa. Put plainly: Induction of morphological changes in human HeLa cells at 2 to 8 nM after 48 hrs by confocal microscopic method. Format: functional, cell-based. The method in brief:
(§2)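 Human cancer cells were treated at the indicated concentrations, or 0.01% DMSO vehicle, for 48 h. Cells were then fixed and their morphology was examined by microscopy with a 20× objective.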

The subject of assay [7] is A549. Kind of assay: Antimigratory activity against human A549 cells assessed as suppression of wound healing at 4 nM after 24 hrs by phase contrast microscopic method. Format: functional, cell-based. The procedure, abridged:
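Scratch wound assay: A549 plated at 5 × 10⁴ cells/dish and grown 24 h before scraping with a 10 μL tip. Medium then swapped to serum-free DMEM containing compound (4 nM) for 24 h. After a PBS wash, wound images taken at 0 and 24 h; at least three independent experiments.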

The test system of assay [8] is A549. Kind of assay: Cell cycle arrest in human A549 cells assessed as accumulation at G2/M phase up to 24 hrs by propidium iodide staining based flow cytometry. It counts as functional. The procedure, abridged:
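A549 seeded in six-well plates at 3 × 10⁵ cells/well and treated for 12 or 24 h; vehicle 0.01% DMSO. Cells fixed overnight in ice-cold 70% ethanol, treated with RNase A at 37 °C for 30 min, then stained with PI at 4 °C for 30 min. About 10 000 events acquired by flow cytometry at 488 nm; three experiments.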

In assay [9] the test system is A549. Put plainly: Induction of apoptosis in human A549 cells assessed as upregulation of Bax level at 2 to 4 nM after 24 to 48 hrs by Western blot method. It counts as functional, cell-based. The procedure, abridged:
as §1
For orientation: A western blot detects proteins with antibodies after separation by electrophoresis.

The subject of assay [10] is HeLa. Put plainly: Disruption of microtubule network in human HeLa cells at 4 to 8 nM after 12 hrs by Hoechst 33342 staining based laser scanning confocal microscopic method. Format: cell-based. The procedure, abridged:
(§3)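 A549 and HeLa cells at 3 × 10⁵ per confocal dish, grown 24 h, then exposed to compound (2, 4 or 8 nM) or 0.01% DMSO for 12 h. Fixed in 4% paraformaldehyde at 37 °C for 15 min, permeabilised with 0.5% Triton X-100, blocked with 10% goat serum. Stained with mouse anti-tubulin at 4 °C overnight, then Alexa-Fluor 488 secondary; Hoechst 33342 nuclear stain; confocal imaging.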

For a further assay, the system named is MCF7. Put plainly: Induction of morphological changes in human MCF7 cells at 2 to 8 nM after 48 hrs by confocal microscopic method. Format: functional, cell-based. The procedure, abridged:
as §2

For a further assay, the species on record is Sus scrofa. Kind of assay: Inhibition of porcine brain tubulin polymerization measured every 60 secs for 90 mins by DAPI staining based fluorescence assay. The method in brief:
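Purified tubulin was tested in a kit assay. Final buffer: 80 mM PIPES sesquisodium (pH 6.9), 2.0 mM MgCl₂, 0.5 mM EGTA, 1 mM GTP, 10.2% glycerol. Compound (0.1–10 μM) was prewarmed at 37 °C for 1 min before tubulin was added. DAPI reporter fluorescence (ex 340 / em 410 nm) was read every 60 s for 90 min. Area under the curve gave percent inhibition versus control and the IC50.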

Assay [11] relates to A549. Put plainly: Disruption of microtubule network in human A549 cells at 2 nM after 12 hrs by Hoechst 33342 staining based laser scanning confocal microscopic method. It counts as cell-based. The procedure, abridged: as §3
The next assay has as its system MGC-803. Put plainly: Induction of morphological changes in human MGC803 cells at 2 to 8 nM after 48 hrs by confocal microscopic method. Format: functional, cell-based. The method in brief: as §2
The subject of assay [12] is HeLa. Put plainly: Disruption of microtubule network in human HeLa cells at 2 nM after 12 hrs by Hoechst 33342 staining based laser scanning confocal microscopic method. Format: cell-based. The method in brief:
as §3

The subject of assay [13] is A549. Kind of assay: Disruption of microtubule network in human A549 cells at 4 to 8 nM after 12 hrs by Hoechst 33342 staining based laser scanning confocal microscopic method. It counts as cell-based. The procedure, abridged: as §3

Active and inactive are the calls of the source. The calls are words filed in the database; no cut-off is given here.

For the compound `COc1ccc(/C=C\c2cc(OC)c(OC)c(OC)c2)cc1OP(=O)(O)O` [FOSBRETABULIN], the inhibition in vivo at 30 mg/kg with A549 [1] came to 56.6%.
Regarding `C[Se]c1ccc(N(C)c2nc(C)nc3ccccc23)cc1`, the outcome with A549 [2], in the assay with A549 [3], in the assay with A549 [4], in the assay on A549 [5], with HeLa [6] and in the assay with A549 [7] was Active. Also, the outcome in the assay on A549 [9], in the assay on HeLa [10], in the assay with MCF7, in the assay with MGC-803 and in the assay with A549 [13] was Active. Further, the Activity result with A549 [8] is “Dose-dependent effect”. Also, in the assay filed under Sus scrofa, the inhibition result is “Dose-dependent effect”. Further, the result in the assay with A549 [11] and in the assay on HeLa [12] was inactive.

For the origin of these results see ChEMBL document CHEMBL4020840, “Synthesis and Biological Evaluation of Selenium-Containing 4-Anilinoquinazoline Derivatives as Novel Antimitotic Agents” (J Med Chem, 2018).
